# How the values were obtained:
# Format in all cases: functional
# Staphylococcus aureus [1] = assay: Bactericidal activity against methicillin-resistant Staphylococcus aureus clinical isolate 237 after 24 hrs; settings: isolate 237, 24 h
# Outline: (§1)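 Bactericidal concentration: 0.1 ml from wells at the MIC dilution and the dilutions on either side was streaked onto tryptic soy agar and incubated 24 h. It was taken as the lowest drug concentration giving no growth (100% killing).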
# Staphylococcus aureus [2] = assay: Antimicrobial activity against methicillin-resistant Staphylococcus aureus clinical isolate 215 by broth dilution method
# [3] = tested on: Staphylococcus epidermidis; assay: Antimicrobial activity against Staphylococcus epidermidis ATCC 12228 by broth dilution method; settings: for MIC: Staphylococcus epidermidis, ATCC 12228
# Candida parapsilosis = assay: Antimicrobial activity against Candida parapsilosis ATCC 90030 by broth dilution method; settings: Lodderomyces parapsilosis
# Staphylococcus aureus [4] = assay: Bactericidal activity against methicillin-resistant Staphylococcus aureus clinical isolate 231 after 24 hrs; settings: isolate 231, 24 h; outline: as §1
# Staphylococcus aureus [5] = assay: Antimicrobial activity against methicillin-resistant Staphylococcus aureus clinical isolate 232 by broth dilution method
# Staphylococcus aureus [6] = assay: Bactericidal activity against Staphylococcus aureus ATCC 29213 after 24 hrs; settings: ATCC 29213, 24 h; outline: as §1
# Candida tropicalis = assay: Antimicrobial activity against Candida tropicalis ATCC 750 by broth dilution method
# Staphylococcus aureus [7] = assay: Antimicrobial activity against methicillin-resistant Staphylococcus aureus clinical isolate 264 by broth dilution method
# Staphylococcus aureus [8] = assay: Bactericidal activity against methicillin-resistant Staphylococcus aureus clinical isolate 260 after 24 hrs; settings: isolate 260, 24 h; outline: as §1
# Staphylococcus aureus [9] = assay: Antimicrobial activity against Staphylococcus aureus ATCC 29213 by broth dilution method; settings: Staphylococcus aureus, ATCC 29213
# Staphylococcus aureus [10] = assay: Bactericidal activity against methicillin-resistant Staphylococcus aureus clinical isolate 195 after 24 hrs; settings: isolate 195, 24 h; outline: as §1
# Staphylococcus aureus [11] = assay: Bactericidal activity against methicillin-resistant Staphylococcus aureus clinical isolate 232 after 24 hrs; settings: isolate 232, 24 h; outline: as §1
# Staphylococcus aureus [12] = assay: Antimicrobial activity against methicillin-resistant Staphylococcus aureus clinical isolate 218 by broth dilution method
# Staphylococcus aureus [13] = assay: Antimicrobial activity against methicillin-resistant Staphylococcus aureus clinical isolate 195 by broth dilution method
# Staphylococcus aureus [14] = assay: Antimicrobial activity against methicillin-resistant Staphylococcus aureus clinical isolate 235 by broth dilution method
# Staphylococcus aureus [15] = assay: Antimicrobial activity against methicillin-resistant Staphylococcus aureus clinical isolate 212 by broth dilution method
# Staphylococcus aureus [16] = assay: Bactericidal activity against methicillin-resistant Staphylococcus aureus clinical isolate 255 after 24 hrs; settings: isolate 255, 24 h; outline: as §1
# Escherichia coli [17] = assay: Bactericidal activity against Escherichia coli ATCC 11229 after 24 hrs; settings: ATCC 11229, 24 h
# Outline: (§2)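 MBC: after MIC determination, 0.1 ml from the MIC well and from two dilutions either side streaked on tryptic soy agar, incubated 24 h; MBC taken as lowest concentration giving no growth (100% kill).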
# Staphylococcus aureus [18] = assay: Antimicrobial activity against methicillin-resistant Staphylococcus aureus clinical isolate 231 by broth dilution method
# Staphylococcus aureus [19] = assay: Antimicrobial activity against methicillin-resistant Staphylococcus aureus clinical isolate 238 by broth dilution method
# Staphylococcus aureus [20] = assay: Bactericidal activity against methicillin-resistant Staphylococcus aureus clinical isolate 236 after 24 hrs; settings: isolate 236, 24 h; outline: as §1
# Pseudomonas aeruginosa = assay: Antimicrobial activity against Pseudomonas aeruginosa ATCC 27853 by broth dilution method
# Staphylococcus aureus [21] = assay: Bactericidal activity against methicillin-resistant Staphylococcus aureus clinical isolate 227 after 24 hrs; settings: isolate 227, 24 h; outline: as §1
# Staphylococcus aureus [22] = assay: Bactericidal activity against methicillin-resistant Staphylococcus aureus clinical isolate 259 after 24 hrs; settings: isolate 259, 24 h; outline: as §1
# Staphylococcus aureus [23] = assay: Antimicrobial activity against methicillin-resistant Staphylococcus aureus clinical isolate 259 by broth dilution method
# Staphylococcus aureus [24] = assay: Antimicrobial activity against methicillin-resistant Staphylococcus aureus clinical isolate 207 by broth dilution method
# Staphylococcus aureus [25] = assay: Antimicrobial activity against methicillin-resistant Staphylococcus aureus clinical isolate 205 by broth dilution method
# Staphylococcus aureus [26] = assay: Antimicrobial activity against methicillin-resistant Staphylococcus aureus clinical isolate 260 by broth dilution method
# Staphylococcus aureus [27] = assay: Antimicrobial activity against methicillin-resistant Staphylococcus aureus clinical isolate 176 by broth dilution method
# Candida albicans = assay: Antimicrobial activity against Candida albicans ATCC 22019 by broth dilution method
# Staphylococcus aureus [28] = assay: Bactericidal activity against methicillin-resistant Staphylococcus aureus clinical isolate 235 after 24 hrs; settings: isolate 235, 24 h; outline: as §1
# [29] = tested on: Staphylococcus epidermidis; assay: Bactericidal activity against Staphylococcus epidermidis ATCC 12228 after 24 hrs; settings: ATCC 12228, 24 h; outline: as §2
# Staphylococcus aureus [30] = assay: Bactericidal activity against methicillin-resistant Staphylococcus aureus clinical isolate 212 after 24 hrs; settings: isolate 212, 24 h; outline: as §1
# Staphylococcus aureus [31] = assay: Antimicrobial activity against methicillin-resistant Staphylococcus aureus clinical isolate 178 by broth dilution method
# Staphylococcus aureus [32] = assay: Bactericidal activity against methicillin-resistant Staphylococcus aureus clinical isolate 207 after 24 hrs; settings: isolate 207, 24 h; outline: as §1
# Nakaseomyces glabratus = assay: Antimicrobial activity against Candida glabrata ATCC 18804 by broth dilution method
# Staphylococcus aureus [33] = assay: Bactericidal activity against methicillin-resistant Staphylococcus aureus clinical isolate 257 after 24 hrs; settings: isolate 257, 24 h; outline: as §1
# Escherichia coli [34] = assay: Antimicrobial activity against Escherichia coli ATCC 11229 by broth dilution method
# Staphylococcus aureus [35] = assay: Antimicrobial activity against methicillin-resistant Staphylococcus aureus clinical isolate by broth dilution method
# Staphylococcus aureus [36] = assay: Bactericidal activity against methicillin-resistant Staphylococcus aureus clinical isolate 238 after 24 hrs; settings: isolate 238, 24 h; outline: as §1
# Staphylococcus aureus [37] = assay: Bactericidal activity against methicillin-resistant Staphylococcus aureus clinical isolate 225 after 24 hrs; settings: isolate 225, 24 h; outline: as §1
# Staphylococcus aureus [38] = assay: Bactericidal activity against methicillin-resistant Staphylococcus aureus clinical isolate 176 after 24 hrs; settings: isolate 176, 24 h; outline: as §1
# Staphylococcus aureus [39] = assay: Antimicrobial activity against methicillin-resistant Staphylococcus aureus clinical isolate 257 by broth dilution method
# Staphylococcus aureus [40] = assay: Antimicrobial activity against methicillin-resistant Staphylococcus aureus clinical isolate 227 by broth dilution method
# Staphylococcus aureus [41] = assay: Bactericidal activity against methicillin-resistant Staphylococcus aureus clinical isolate 264 after 24 hrs; settings: isolate 264, 24 h; outline: as §1
# Staphylococcus aureus [42] = assay: Bactericidal activity against methicillin-resistant Staphylococcus aureus clinical isolate 178 after 24 hrs; settings: isolate 178, 24 h; outline: as §1
# Staphylococcus aureus [43] = assay: Bactericidal activity against methicillin-resistant Staphylococcus aureus clinical isolate 215 after 24 hrs; settings: isolate 215, 24 h; outline: as §1
# Staphylococcus aureus [44] = assay: Antimicrobial activity against methicillin-resistant Staphylococcus aureus clinical isolate 225 by broth dilution method
# Staphylococcus aureus [45] = assay: Antimicrobial activity against methicillin-resistant Staphylococcus aureus clinical isolate 236 by broth dilution method
# Staphylococcus aureus [46] = assay: Antimicrobial activity against methicillin-resistant Staphylococcus aureus clinical isolate 237 by broth dilution method
# Staphylococcus aureus [47] = assay: Antimicrobial activity against methicillin-resistant Staphylococcus aureus clinical isolate 255 by broth dilution method
# Staphylococcus aureus [48] = assay: Antimicrobial activity against methicillin-resistant Staphylococcus aureus clinical isolate assessed as resistant isolates by broth dilution method
# Staphylococcus aureus [49] = assay: Bactericidal activity against methicillin-resistant Staphylococcus aureus clinical isolate 218 after 24 hrs; settings: isolate 218, 24 h; outline: as §1
# Staphylococcus aureus [50] = assay: Antimicrobial activity against methicillin-resistant Staphylococcus aureus clinical isolate assessed as susceptible isolates by broth dilution method
structure (smiles),measurement,setting,value
CCCCCCCCCOc1ccc(CNC(CO)(CO)CO)cc1.Cl,MBC,Staphylococcus aureus [1],32 µg/mL
same,MIC,Staphylococcus aureus [2],16 µg/mL
same,-logMIC,[3],4.68
same,MIC,[3],8 µg/mL
same,MIC,Candida parapsilosis,32 µg/mL
same,MBC,Staphylococcus aureus [4],32 µg/mL
same,MIC,Staphylococcus aureus [5],16 µg/mL
same,MBC,Staphylococcus aureus [6],16 µg/mL
same,MIC,Candida tropicalis,64 µg/mL
same,MIC,Staphylococcus aureus [7],8 µg/mL
same,MBC,Staphylococcus aureus [8],32 µg/mL
same,MIC,Staphylococcus aureus [9],8 µg/mL
same,MBC,Staphylococcus aureus [10],32 µg/mL
same,MBC,Staphylococcus aureus [11],32 µg/mL
same,MIC,Staphylococcus aureus [12],8 µg/mL
same,MIC,Staphylococcus aureus [13],8 µg/mL
same,MIC,Staphylococcus aureus [14],8 µg/mL
same,MIC,Staphylococcus aureus [15],32 µg/mL
same,MBC,Staphylococcus aureus [16],32 µg/mL
same,MBC,Escherichia coli [17],32 µg/mL
same,MIC,Staphylococcus aureus [18],8 µg/mL
same,MIC,Staphylococcus aureus [19],32 µg/mL
same,MBC,Staphylococcus aureus [20],16 µg/mL
same,MIC,Pseudomonas aeruginosa,> 256 µg/mL
same,MBC,Staphylococcus aureus [21],64 µg/mL
same,MBC,Staphylococcus aureus [22],32 µg/mL
same,MIC,Staphylococcus aureus [23],8 µg/mL
same,MIC,Staphylococcus aureus [24],16 µg/mL
same,MIC,Staphylococcus aureus [25],8 µg/mL
same,MIC,Staphylococcus aureus [26],16 µg/mL
same,MIC,Staphylococcus aureus [27],8 µg/mL
same,MIC,Candida albicans,4 µg/mL
same,MBC,Staphylococcus aureus [28],32 µg/mL
same,MBC,[29],16 µg/mL
same,MBC,Staphylococcus aureus [30],64 µg/mL
same,MIC,Staphylococcus aureus [31],16 µg/mL
same,MBC,Staphylococcus aureus [32],64 µg/mL
same,MIC,Nakaseomyces glabratus,4 µg/mL
same,MBC,Staphylococcus aureus [33],64 µg/mL
same,-logMIC,Escherichia coli [34],4.38
same,MIC,"Escherichia coli [34]; Escherichia coli, ATCC 11229",16 µg/mL
same,-logMIC,Staphylococcus aureus [35],4.529
same,MIC50,Staphylococcus aureus [35]; Staphylococcus aureus,8 µg/mL
same,MIC90,Staphylococcus aureus [35]; Staphylococcus aureus,16 µg/mL
same,MBC,Staphylococcus aureus [36],32 µg/mL
same,MBC,Staphylococcus aureus [37],16 µg/mL
same,MBC,Staphylococcus aureus [38],32 µg/mL
same,MIC,Staphylococcus aureus [39],8 µg/mL
same,MIC,Staphylococcus aureus [40],16 µg/mL
same,MBC,Staphylococcus aureus [41],32 µg/mL
same,MBC,Staphylococcus aureus [42],32 µg/mL
same,MBC,Staphylococcus aureus [43],32 µg/mL
same,MIC,Staphylococcus aureus [44],8 µg/mL
same,MIC,Staphylococcus aureus [45],8 µg/mL
same,MIC,Staphylococcus aureus [46],16 µg/mL
same,MIC,Staphylococcus aureus [47],16 µg/mL
O=C(N[C@H](CO)[C@H](O)c1ccc([N+](=O)[O-])cc1)C(Cl)Cl [CHLORAMPHENICOL],MBC,Staphylococcus aureus [1],16 µg/mL
same,MIC,Staphylococcus aureus [2],64 µg/mL
same,MIC,[3],32 µg/mL
same,Activity,Staphylococcus aureus [48],56.3%
same,MBC,Staphylococcus aureus [4],16 µg/mL
same,MIC,Staphylococcus aureus [5],64 µg/mL
same,MIC,Staphylococcus aureus [7],8 µg/mL
same,MBC,Staphylococcus aureus [8],32 µg/mL
same,MBC,Staphylococcus aureus [11],16 µg/mL
same,MIC,Staphylococcus aureus [12],64 µg/mL
same,MIC,Staphylococcus aureus [13],4 µg/mL
same,MIC,Staphylococcus aureus [14],64 µg/mL
same,MIC,Staphylococcus aureus [15],8 µg/mL
same,MBC,Staphylococcus aureus [16],8 µg/mL
same,MIC,Staphylococcus aureus [18],64 µg/mL
same,MIC,Staphylococcus aureus [19],32 µg/mL
same,MBC,Staphylococcus aureus [20],32 µg/mL
same,MIC,Pseudomonas aeruginosa,32 µg/mL
same,MBC,Staphylococcus aureus [22],8 µg/mL
same,MIC,Staphylococcus aureus [23],128 µg/mL
same,MIC,Staphylococcus aureus [24],4 µg/mL
same,MIC,Staphylococcus aureus [25],8 µg/mL
same,MIC,Staphylococcus aureus [26],4 µg/mL
same,MIC,Staphylococcus aureus [27],64 µg/mL
same,MBC,Staphylococcus aureus [28],32 µg/mL
same,MBC,[29],128 µg/mL
same,MBC,Staphylococcus aureus [30],128 µg/mL
same,MIC,Staphylococcus aureus [31],4 µg/mL
same,MBC,Staphylococcus aureus [33],8 µg/mL
same,MIC90,Staphylococcus aureus [35]; Staphylococcus aureus,32 µg/mL
same,MBC,Staphylococcus aureus [36],16 µg/mL
same,MBC,Staphylococcus aureus [37],512 µg/mL
same,MBC,Staphylococcus aureus [49],128 µg/mL
same,Activity,Staphylococcus aureus [50],43.7%
same,MIC,Staphylococcus aureus [39],8 µg/mL
same,MIC,Staphylococcus aureus [40],64 µg/mL
same,MBC,Staphylococcus aureus [41],64 µg/mL
same,MIC,Staphylococcus aureus [44],8 µg/mL
same,MIC,Staphylococcus aureus [45],64 µg/mL
same,MIC,Staphylococcus aureus [46],32 µg/mL
same,MIC,Staphylococcus aureus [47],4 µg/mL

# — ChEMBL document CHEMBL2380298, “Synthesis and antimicrobial activity of novel amphiphilic aromatic amino alcohols” (2013)
